# Activity calls are given as the source filed them. No cut-off for these calls is given here.
# Tests used:
# [1] = tested on: Human betaherpesvirus 5; assay: Antiviral actiivty against Human herpesvirus 5 AD169 infected in HEL assessed as reduction of virus-induced plaque formation; type: functional, organism-based; details: Human betaherpesvirus 5, AD169
# In short: (§1)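 HCMV strains AD-169 and Davis were tested on confluent human embryonic lung fibroblast monolayers infected with 100 PFU in the presence of serial compound concentrations. Plaques were counted once formation was complete in untreated infected controls. EC50 is the concentration that cuts plaque formation by 50%.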
# [2] = tested on: Human alphaherpesvirus 3; assay: Antiviral activity against Varicella-zoster virus OKA; type: functional; details: strain Oka vaccine
# In short: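 Confluent cell monolayers were infected with 10 or 100 PFU of VZV in the presence of serial compound dilutions. Plaque formation was recorded once untreated infected controls reached completion. EC50 was the concentration that reduced plaque formation by 50%.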
# [3] = tested on: Sindbis virus; assay: Antiviral activity against Sindbis virus; type: functional, organism-based
# In short: (§2)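 Confluent HEL, Vero, HeLa or MDCK cell cultures were inoculated with 100 CCID50 of virus alongside varying compound concentrations. Cytopathicity was scored when it reached completion in untreated virus controls. EC50 is the concentration that reduces virus-induced cytopathogenicity by 50%.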
# [4] = tested on: Influenza B virus; assay: Antiviral activity against Influenza B virus; type: functional, organism-based
# In short: (§3)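 The assay was a cell-based cytopathicity inhibition test on confluent monolayers with serial compound dilutions. EC50 was the concentration that reduced virus-induced cytopathicity by 50%.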
# [5] = tested on: Mammalian orthoreovirus 1; assay: Antiviral activity against Reovirus-1; type: functional, organism-based; in short: as §2
# [6] = tested on: Human alphaherpesvirus 2; assay: Antiviral activity against Herpes simplex virus type 2 Lyons; type: functional, organism-based; in short: as §2
# [7] = tested on: Human alphaherpesvirus 1; assay: Antiviral activity against thymidine kinase deficient acyclovir-resistant Herpes simplex virus type 1 KOS; type: functional, organism-based
# [8] = tested on: HEL; assay: Cytotoxicity against HEL; type: cell-based; details: human
# [9] = tested on: Punta Toro virus; assay: Antiviral activity against Punta Toro virus; type: functional, organism-based; in short: as §2
# [10] = tested on: Human alphaherpesvirus 3; assay: Antiviral activity against Varicella-zoster virus YS; type: functional, organism-based
# In short: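 VZV was assayed by plaque formation. Confluent cell cultures received 10 or 100 PFU with varying compound concentrations, and plaques were recorded once complete in untreated infected controls. EC50 is the concentration that reduces plaque formation by 50%.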
# [11] = Cytotoxicity against HEL assessed as minimum cytotoxic concentration required to cause microscopically detectable alteration in cell morphology; type: cell-based; details: human, HEL cells
# [12] = tested on: Vaccinia virus; assay: Antiviral activity against Vaccinia virus Lederle; type: functional, organism-based; details: Orthopoxvirus vaccinia
# [13] = Cytotoxicity against human CEM cells; type: cell-based; details: CCRF-CEM (CEM) cells
# [14] = tested on: Human alphaherpesvirus 2; assay: Antiviral activity against Herpes simplex virus type 2 G; type: functional, organism-based; details: strain G; in short: as §2
# [15] = tested on: Human respirovirus 3; assay: Antiviral activity against Parainfluenza virus 3; type: functional, organism-based; in short: as §2
# [16] = tested on: Vesicular stomatitis virus; assay: Antiviral activity against Vesicular stomatitis virus; type: functional, organism-based
# [17] = tested on: Human alphaherpesvirus 1; assay: Antiviral activity against Herpes simplex virus type 1 KOS; type: functional, organism-based; in short: as §2
# [18] = tested on: Human betaherpesvirus 5; assay: Antiviral actiivty against Human herpesvirus 5 Davis infected in HEL assessed as reduction of virus-induced plaque formation; type: functional, organism-based; details: Human betaherpesvirus 5, Davis; in short: as §1
# [19] = tested on: Human immunodeficiency virus 1; assay: Antiviral activity against HIV1 3B infected in human CEM cells assessed as inhibition of virus-induced giant cell formation after 4 to 5 days; type: functional, organism-based; details: CCRF-CEM
# In short: (§4)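 CEM cells at about 3 × 10^5 cells/mL were infected with 100 CCID50 of HIV per mL, with compound dilutions present. They were incubated 4–5 days at 37 °C in humidified CO2, and syncytia were scored microscopically. EC50 is the concentration that inhibits giant cell formation by 50%.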
# [20] = tested on: Influenza A virus; assay: Antiviral activity against Influenza virus A virus H3N2; type: functional, organism-based; in short: as §3
# [21] = tested on: Coxsackievirus B4; assay: Antiviral activity against Coxsackie B4 virus; type: functional, organism-based; in short: as §2
# [22] = tested on: Influenza A virus; assay: Antiviral activity against Influenza virus A virus H1N1; type: functional, organism-based; in short: as §3
# [23] = tested on: Feline coronavirus; assay: Antiviral activity against Feline coronavirus; type: functional, organism-based
# [24] = tested on: Human immunodeficiency virus 2; assay: Antiviral activity against HIV2 ROD infected in human CEM cells assessed as inhibition of virus-induced giant cell formation after 4 to 5 days; type: functional, organism-based; details: ISOLATE ROD, CCRF-CEM; in short: as §4
# [25] = tested on: Respiratory syncytial virus; assay: Antiviral activity against Respiratory syncytial virus Long; type: functional, organism-based; in short: as §2
SMILES,EC50 [1] [µM],Activity [2],Activity [3],Activity [4],Activity [5],Activity [6],Activity [7],CC50 [8] [µM],Activity [9],Activity [10],MCC [11] [µM],Activity [12],Activity [14],Activity [15],Activity [16],Activity [17],EC50 [18] [µM],Activity [20],Activity [21],Activity [22],also measured
Cc1cc(C)cc(OCCCCCn2ccc(=O)[nH]c2=O)c1,> 100,inactive,inactive,inactive,inactive,inactive,inactive,> 100,inactive,inactive,> 100,inactive,inactive,inactive,inactive,inactive,> 100,inactive,inactive,inactive,"CC50 [13]: 154 µM; EC50 ([19]; Human immunodeficiency virus 1, 3B): 24 µM; Activity [23]: inactive; Activity [24]: inactive; Activity [25]: inactive"
Cc1cn(CCCCCOc2ccc(Br)cc2)c(=O)[nH]c1=O,8.9,inactive,inactive,inactive,inactive,inactive,inactive,> 100,inactive,inactive,100,inactive,inactive,inactive,inactive,inactive,9,inactive,inactive,inactive,Activity [19]: inactive; Activity [23]: inactive; Activity [24]: inactive; Activity [25]: inactive
Cc1cccc(OCCCCCn2ccc(=O)[nH]c2=O)c1,45,inactive,inactive,inactive,inactive,inactive,inactive,> 100,inactive,inactive,> 100,inactive,inactive,inactive,inactive,inactive,55,inactive,inactive,inactive,Activity [19]: inactive; Activity [23]: inactive; Activity [24]: inactive; Activity [25]: inactive
Cc1ccccc1OCCCCCn1ccc(=O)[nH]c1=O,> 100,inactive,inactive,inactive,inactive,inactive,inactive,> 100,inactive,inactive,> 100,inactive,inactive,inactive,inactive,inactive,> 100,inactive,inactive,inactive,Activity [19]: inactive; Activity [23]: inactive; Activity [24]: inactive; Activity [25]: inactive
